# Assay results taken from paper PMC5152578 (Molecular oncology, 2016).
# How the values were obtained:
# [1] = system: MDA-MB-231 cells; assay: Western blot analysis of protein markers; assay type: cell-based, human; conditions: for PARP (full-length and cleaved) expression: 48-h treatment
# Procedure, shortened: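 Total cellular protein from treated MDA-MB-231 cells, quantified by Bradford assay. Resolved on 4%–20% gradient SDS-PAGE and immunoblotted for PARP (full-length and cleaved), PN-1, Slug, vimentin, VEGF, E-cadherin, Snail, ZO-1 and ZEB-1, with actin as loading control. HRP secondary antibodies and enhanced chemiluminescence on film. Bands quantified by densitometry and normalised to actin.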
# [2] = system: MDA-MB-231 cells; assay: Cell cycle analysis by flow cytometry; assay type: cell-based, human; conditions: for apoptotic sub-G1 DNA content / G0/G1 phase DNA content: 48 h at IC50 (DET 14 μM, DETD-35 3.8 μM, PTX 60 μM); for apoptotic sub-G1 DNA content: vehicle 1.3%; for G0/G1 phase DNA content: vehicle 51.5%; for cell-cycle arrest: treatment at IC50, time course
# Procedure, shortened: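 MDA-MB-231 cells, 5 × 10^4 per well in 6-well plates, held 24 h in DMEM with 0.5% FBS. Medium then switched to 10% FBS with test compounds for 48 h, or for indicated times. Adherent and floating cells pooled, PBS-washed and fixed in ice-cold 70% ethanol overnight at 4 °C. Stained with 20 μg/mL RNase, Triton X-100 and 20 μg/mL propidium iodide for 30 min, dark, room temperature. Phase fractions (sub-G1, G0/G1, S, G2/M) taken from flow cytometric DNA histograms; three independent experiments.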
# [3] = system: MDA-MB-231 tumor cells in SCID mice; assay: Lung metastatic animal model of TNBC; assay type: in vivo, mouse; conditions: post-treatment, 5 mg/kg i.p. every three days (21 doses), day 71
# Procedure, shortened: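 Seventy female SCID mice, 5 weeks old, randomised into 7 groups. MDA-MB-231 cells (1 × 10^6) injected i.v. on day 0. One group received 10 mg/kg every two days for three doses before cell injection. Tumor and sham controls received 5% DMSO. Mice killed on day 71; lung colonies counted, body weight and organ index recorded; one-way ANOVA.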
# [4] = system: lung tissues of MDA-MB-231 xenograft SCID mice; assay: Immunohistochemistry of lung tissues; assay type: in vivo, mouse; conditions: lung tissue
# Procedure, shortened: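 Lungs from the metastasis model were fixed in 10% buffered formalin, paraffin-embedded and cut at 4 μm. Sections stained with H&E and immunostained with rabbit antibodies to VEGF, Ki-67, COX-2 and caspase 3. Staining levels quantified by image analysis and compared with sham and tumor control groups.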
# [5] = system: MDA-MB-231 cells; assay: Boyden chamber; assay type: cell-based, human; conditions: 24 h, Matrigel
# Procedure, shortened: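 Filters (8 μm) pre-coated with Matrigel (30 μg per filter) and held 2 h at 37 °C. MDA-MB-231 cells were seeded in the upper chamber at 5 × 10^4 per insert in DMEM with 0.1% FBS. The lower well held 10% FBS chemoattractant plus 0.5% DMSO vehicle or test compounds, two concentrations each. Incubation 24 h, 37 °C, 5% CO2. Cells on the upper surface were scraped off; invaded cells fixed, DAPI-stained (1 μg/mL) and counted in three 20× fields. Three independent experiments, mean ± SEM, one-way ANOVA.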
# [6] = system: MDA-MB-231 cells; assay: Boyden chamber migration assay; assay type: cell-based, human; conditions: 24 h, vs vehicle; for reduction of cell migration, low concentration: DET 2.5 μM, DETD-35 1.25 μM, PTX 2.5 μM
# Procedure, shortened: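 Boyden inserts, 6.5 mm diameter, no coating. 5 × 10^4 MDA-MB-231 cells per insert in DMEM with 0.1% FBS. The lower well held 10% FBS chemoattractant with 0.5% DMSO vehicle or test compounds at two concentrations. Incubation 24 h, 37 °C, 5% CO2. Non-migrated cells removed by swab; migrated cells fixed, DAPI-stained (1 μg/mL) and counted in three fields at 20× by fluorescence microscopy. Three independent experiments, mean ± SEM, one-way ANOVA.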
# [7] = system: MDA-MB-231 cells; assay: Compound-drug combination assay; assay type: cell-based, human; conditions: MTT, 24 h
# Procedure, shortened: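 MDA-MB-231 cells seeded at 1.5 × 10^3–5 × 10^3 per well in 96-well plates. Treated 24 h with each agent alone to derive IC40 by MTT. Then treated with the test compound (0–4 μM) combined with paclitaxel (0–100 nM) and read by MTT. Interaction assessed by classic isobologram and the Chou-Talalay method. Combination index plotted against fraction affected: CI <1 synergy, =1 additive, >1 antagonism.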
# [8] = system: B16–F10 cells (skin); assay: MTT cell viability assay, B16–F10 cells; assay type: cell-based; conditions: read-out: 50% inhibitory concentration (IC50), B16–F10 (mouse), 24 h
# Procedure, shortened: (§1)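 Normal or cancer cells seeded at 2 × 10^3–1 × 10^4 per well in 96-well plates and allowed to settle overnight. Exposed to test compounds for 24 h, with paclitaxel run in parallel as reference. Growth read by MTT, OD570. Viability (%) = treated OD570 / vehicle OD570 × 100, with 0.5% DMSO vehicle set as 100%. IC50 derived from viability data.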
# [9] = system: TS/A (ER+, HER2−) murine mammary cancer cell line; assay: MTT cell viability assay, TS/A cells; assay type: cell-based; conditions: read-out: 50% inhibitory concentration (IC50), TS/A (mouse), Table 3, 24 h, breast
# Procedure, shortened: as §1
# [10] = system: neuroepithelioma line SK-N-MC; assay: MTT cell viability assay, SK-N-MC cells; assay type: cell-based; conditions: read-out: 50% inhibitory concentration (IC50), SK-N-MC, 24 h
# Procedure, shortened: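 Cells (2 × 10^3–1 × 10^4 per well) seeded overnight in 96-well plates, then exposed to test compound for 24 h. Growth read by MTT colorimetric assay at OD570. Viability expressed as treated OD570 over vehicle (0.5% DMSO) OD570 × 100, with vehicle set to 100% viable. IC50 taken as the concentration giving 50% inhibition of viability.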
# [11] = system: stomach cancer cell line KATO III; assay: MTT cell viability assay, KATO III cells; assay type: cell-based; conditions: read-out: 50% inhibitory concentration (IC50), KATO III, 24 h
# Procedure, shortened: as §1
# [12] = system: kidney cancer cell line A498; assay: MTT cell viability assay, A498 cells; assay type: cell-based; conditions: read-out: 50% inhibitory concentration (IC50), A498, 24 h
# Procedure, shortened: as §1
# [13] = system: MDA-MB-231 (ER−, PR−, HER2−) cells; assay: MTT cell viability assay, MDA-MB-231 cells; assay type: cell-based, human; conditions: read-out: 50% inhibitory concentration (IC50), MDA-MB-231, Table 3, 24 h, breast
# Procedure, shortened: as §1
# [14] = system: lymphoma line U937; assay: MTT cell viability assay, U937 cells; assay type: cell-based; conditions: read-out: 50% inhibitory concentration (IC50), U937, 24 h
# Procedure, shortened: as §1
# [15] = system: PC3 cells (prostate); assay: MTT cell viability assay, PC3 cells; assay type: cell-based; conditions: read-out: 50% inhibitory concentration (IC50), PC3, 24 h
# Procedure, shortened: as §1
# [16] = system: uterus cancer cell line NES-SA; assay: MTT cell viability assay, NES-SA cells; assay type: cell-based; conditions: read-out: 50% inhibitory concentration (IC50), NES-SA, 24 h
# Procedure, shortened: as §1
# [17] = system: colon cancer cell line HCT-116; assay: MTT cell viability assay, HCT-116 cells; assay type: cell-based; conditions: read-out: 50% inhibitory concentration (IC50), HCT-116, 24 h
# Procedure, shortened: as §1
# [18] = system: brain cancer cell line U-87MG; assay: MTT cell viability assay, U-87MG cells; assay type: cell-based; conditions: read-out: 50% inhibitory concentration (IC50), U-87MG, 24 h
# Procedure, shortened: as §1
# [19] = system: lung cancer cell line PC6; assay: MTT cell viability assay, PC6 cells; assay type: cell-based; conditions: read-out: 50% inhibitory concentration (IC50), PC6, 24 h
# Procedure, shortened: as §1
# [20] = DET 4 μM, DETD-35 2.5 μM, PTX 4 μM
Compound,expressions of VEGF and protease nexin-1 (PN-1) [1],vimentin expression [1],PARP (full-length and cleaved) expression [1],apoptotic sub-G1 DNA content [2] [%],G0/G1 phase DNA content [2] [%],cell-cycle arrest [2],"reduction of cell migration, low concentration [6] [%]",IC50 [8] [nM],IC50 [9] [nM],IC50 [10] [nM],IC50 [11] [nM],IC50 [12] [nM],IC50 [13] [nM],IC50 [14] [nM],IC50 [15] [nM],IC50 [16] [nM],IC50 [17] [nM],IC50 [18] [nM],IC50 [19] [nM],also measured
"CC(=O)O[C@H]1C(=O)[C@@]2(C)[C@H]([C@H](OC(=O)c3ccccc3)[C@]3(O)C[C@H](OC(=O)[C@H](O)[C@@H](NC(=O)c4ccccc4)c4ccccc4)C(C)=C1C3(C)C)[C@]1(OC(C)=O)CO[C@@H]1C[C@@H]2O [PTX, paclitaxel]",downregulated,time-dependently downregulated,reduced the expression of full-length PARP,66.8,11.2,typical time-dependent G2/M arrest,87,–,–,–,–,–,–,–,–,–,–,–,–,"reduction of lung tumor foci [3]: 62%; expression of apoptotic marker caspase 3 [4]: increased expression; inhibition of cell invasion, low concentration ([5]; DET 2.5 μM, DETD-35 1.25 μM, PTX 2.5 μM): 85%; inhibition of cell invasion, high concentration [5, 20]: 90%; reduction of cell migration, high concentration [6, 20]: 88%; IC40 on MDA-MB-231 cells [7]: 23.8 nM"
Cinnamate [compound 28],–,–,–,–,–,–,–,3900,1800,320,420,1110,4000,180,4500,420,110,350,170,–
"C=C(C)C(=O)O[C@H]1CC2=C[C@@H](C/C(C)=C/[C@H]3OC(=O)C(=C)[C@H]13)OC2=O [compound 1, deoxyelephantopin, reference compound]",downregulated,did not regulate,induced significant cleavage in PARP,19.3,36.2,did not show any cell-cycle arrest at specific stages,16,6000,2600,510,1470,2820,14000,480,12800,900,280,1000,400,ZEB-1 expression level ([1]; at 48 h): 49%
